This is an account of results in ChEMBL document CHEMBL1152331, “seco-Abietane diterpenoids, a phenylethanoid derivative, and antitubercular constituents from Callicarpa pilosissima” (2009).

Molecules are shown by their SMILES. ≈ marks a conversion by molar mass, not a printed value. Bounds are passed on as bounds.

The test has as its system Mycobacterium tuberculosis. Kind of test: Antitubercular activity against Mycobacterium tuberculosis H37Rv after 2 weeks. The following applies: 336 h. It is filed as functional. In short, it runs like this:
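Agar proportion method on Middlebrook 7H10 with OADC; compound mixed into agar at 50-56 °C by serial dilution, final 100 to 0.8 µg/mL, poured into quadrant plates. Inoculum in 7H9 broth adjusted to McFarland no. 1, then diluted 10-2; 33 µL per quadrant. Incubated 35 °C, 10% CO2, 2 weeks; MIC read. Ethambutol as positive control.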
Turning to `CC[C@@H](CO)NCCN[C@@H](CC)CO` [ETHAMBUTOL], it took 30.6 µM (≈ 6.25 µg/mL) to inhibit growth (MIC).

With `CCCCCCCCCCCCCCCCCC(=O)O` [STEARIC ACID], the MIC (in general, the least concentration at which growth counts as inhibited) was greater than 300 µM.

Turning to `CC[C@H](CC[C@@H](C)[C@H]1CC[C@H]2[C@@H]3CC=C4CC(=O)CC[C@]4(C)[C@H]3CC[C@]12C)C(C)C` [BETA-SITOSTENONE], the MIC was greater than 300 µM.

In turn, `COc1ccc(-c2oc3cc(OC)c(OC)c(O)c3c(=O)c2OC)cc1OC` [ARTEMETIN] displayed an MIC of 186 µM (≈ 72.1 µg/mL).

For `CC(C)c1ccc2c(c1)C(=O)C[C@H]1C(C)(C)CCC[C@]21C`, the MIC is greater than 300 µM.

`COc1ccc(-c2oc3cc(OC)c(OC)c(O)c3c(=O)c2OC)cc1O` [CASTICIN] yielded an MIC of 214 µM (≈ 80.1 µg/mL).

`C=C(C)[C@@H]1CC=C2C=C(C(C)C)CC[C@@H]2[C@@]1(C)CCC(=O)O` [CALLICARPIC ACID A] came in with an MIC of 238 µM (≈ 72.1 µg/mL).

In turn, `CC(C)c1ccc2c(c1)CC[C@H]1C(C)(C)C(=O)CC[C@]21C` registered an MIC of 148 µM (≈ 42.1 µg/mL).

For `C=C(C)[C@@H]1CCC2=C(C(=O)C=C(C(C)C)C2=O)[C@@]1(C)CCC(=O)O` [CALLICARPIC ACID B], inhibition of growth (MIC) required 63.6 µM (≈ 21 µg/mL).

Compound `COc1ccc(-c2oc3cc(OC)c(OC)c(OC)c3c(=O)c2OC)cc1OC` [HEXAMETHOXYFLAVONE] came in with an MIC of 179 µM (≈ 72.1 µg/mL). Compared with the last compound, the MIC is about 2.8-fold higher.

Compound `COc1cc2oc(-c3ccc(O)cc3)c(OC)c(=O)c2c(O)c1OC` [PENDULETIN] gave an MIC of 157 µM (≈ 54.1 µg/mL).

In turn, `C=C(C)[C@@H]1CCC2=C(CCC(C(C)C)=C2)[C@@]1(C)CCC(=O)OC` had a minimum inhibitory concentration (MIC) of 38 µM (≈ 12 µg/mL).

As to `C=C(C)[C@@H]1CC=C2C=C(C(C)C)CC[C@]2(O)[C@@]1(C)CCC(=O)O` [9R-HYDROXYCALLICARPIC ACID A], it took 113 µM (≈ 36 µg/mL) to inhibit growth (MIC).

For `CC(C)=CCC/C(C)=C/CC/C(C)=C/CC/C=C(\C)CC/C=C(\C)CCC=C(C)C` [SQUALENE], the MIC amounted to 122 µM (≈ 50.1 µg/mL).

As for `COc1ccc(-c2cc(=O)c3c(O)cc(O)cc3o2)cc1` [ACACETIN], the MIC is 282 µM (≈ 80.1 µg/mL). Against the preceding compound, the MIC is about 2.3-fold higher.

As to `C=C(C)[C@@H]1CCc2cc(C(C)C)ccc2[C@@]1(C)CCC(=O)OC`, 153 µM (≈ 48.1 µg/mL) was the least that counted as inhibitory (MIC).

In turn, `CCCCCCCCCCCCCC(=O)OCCc1ccc(O)cc1` gave an MIC greater than 300 µM.

For `COc1cc([C@H]2OC[C@@H]3C(=O)OC[C@@H]32)cc(OC)c1O`, the MIC is 257 µM (≈ 72.1 µg/mL).
